Screening data from PubChem BioAssay.
Compounds with a hit are over-represented: about 4.3% of the library has one in this group of screens.
STAT1 inh = inhibitors of IFN-gamma induced STAT1 signaling. actives 0.35% (n = 200,000). AID 920. inhibition, % at 5.5 µM. NIH 3T3 STAT1-luciferase reporter, luminescence;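 active = inhibition above a set limit, the mean inhibition across all tested compounds plus 3 SD, cut at about 34% in these data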;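 note: 0% = IFN-gamma with DMSO and 100% = IFN-gamma with 300 µM nifuroxazide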
STAT3 blocker = STAT3 signaling inhibition; U3A cells, IL-6 STAT3-luciferase reporter, luminescence; host cell line lacks STAT1; inhibition, % at 5.5 µM; actives 0.89% (n = 190,000); AID 862;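 active = inhibition above the mean inhibition across all screened compounds plus 3 SD, cut at about 44% in these data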;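 note: 0% = DMSO only wells and 100% = 100 µM nifuroxazide control wells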
STAT1 act = STAT1 signaling activation. NIH 3T3 STAT1-luciferase reporter, IFN-gamma, luminescence; 100% = IFN-gamma alone, no compound. activation (% of control), % at 5.5 µM. actives 2.6% (n = 200,000);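 active = activation above the screen-wide mean activation plus 3 SD, cut at about 130% in these data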;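 note: raw ratio to IFN-gamma control signal so 100% means no change and 0% no light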
STAT3 activator = increases IL-6 driven STAT3 reporter signal; U3A cells, IL-6 STAT3-luciferase reporter, luminescence; 100% = signal with IL-6 EC80 alone; activation (% of control), % at 5.6 µM; actives 0.91% (n = 190,000); AID 871;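 active = activation above the screen-wide mean of compound activation plus 3 SD, cut at about 130% in these data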;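 note: 0% = background luminescence of wells with medium and substrate only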
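Detection: reporter luminescence signal / Assay system: STAT1-lacking human U3A cells, STAT3 luciferase reporter / Incubation: compound pre-incubation 1 h before IL-6, then 6 h stimulation at 37 °C / Control set: IL-6-only high control / Read-out: % activation relative to IL-6 control / Probe or stimulus: Interleukin-6, 33 ng/mL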
STAT1 act conf = confirmation of STAT1 signaling activators; AID 1262; activation (% of control), % at 5.7 µM; shares compounds with STAT1 act; actives 97% (n = 1,200); NIH 3T3 STAT1-luciferase reporter, IFN-gamma potentiation, luminescence; 100% = IFN-gamma EC80 alone, no compound;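 active = activation above a set limit carried over from the earlier primary STAT1 screen, cut at about 140% in these data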;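 note: simple ratio to median IFN-gamma plus DMSO wells so 0% means no light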
NFkB act = counter-screen for STAT1 activators: NF-kappaB activation. shares compounds with STAT1 act. HEK293T NF-kB luciferase reporter, TNF-alpha stimulated, luminescence; 100% = TNF-alpha with vehicle only. activation (% of control), % at 5.7 µM. actives 43% (n = 1,200). AID 1306;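 active = activation above the mean of solvent-only control wells plus 3 SD, set per campaign, cut at about 130% in these data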;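 note: TNF-alpha given at a submaximal dose yielding about 80% of full reporter signal; values are well signal over median control so 100% means no change and 0% no light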
STAT3 act STAT1c = activates human STAT3, counter-screen to STAT1 activators; activation (% of control), % at 5.7 µM; shares compounds with STAT1 act; actives 46% (n = 1,200); AID 1316; U3A cells STAT3-luciferase reporter, IL-6, luminescence; cells lack STAT1; 100 = IL-6 alone, no compound effect;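 active = activation above the solvent-only control well mean plus 3 SD, set per plate batch, cut at about 110% in these data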;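 note: 0% = no luminescence and 100% = median IL-6 plus DMSO wells; higher means more STAT3 reporter activation so hits are non-selective activators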
An asterisk follows results filed as active; x = no result shown.

SMILES	STAT1 inh	STAT3 blocker	STAT1 act	STAT3 activator	STAT1 act conf	NFkB act	STAT3 act STAT1c
COc1ccc(/C=C2\SC(=O)N(CCNC(=O)C3CC4C=CC3C4)C2=O)cc1 (stereo unspecified)	-64	-28	159*	125	146*	150*	134*
COc1ccc(OC)c(-c2cc(C(=O)Nc3ccc(F)cc3F)no2)c1	-6	8	104	101	x	x	x
Cc1ccc(OCC(=O)c2cc(C)n(CC(F)(F)F)c2C)c([N+](=O)[O-])n1	-8	-1	106	106	x	x	x
O=S(=O)(Cc1ccccc1Cl)NCCc1ccccc1	-7	14	105	97	x	x	x
Fc1ccc(-n2nnc(-c3ccnc4ccccc34)n2)cc1	-74	x	171*	x	203*	139*	117*
O=C(/C=C/c1ccccc1)Nc1ccc(Cl)cn1	-60	9	156*	100	208*	121	95
CC(C)=CC(=O)Nc1nc2ccc([N+](=O)[O-])cc2s1	-91	7	181*	100	180*	126	107
O=C(Nc1nc2ccccc2s1)c1ccc(N2CCCCC2)c([N+](=O)[O-])c1	-72	30	166*	74	197*	118	100
CC(=O)c1c(C)n(C)c2ccc(OC(=O)c3ccc([N+](=O)[O-])cc3)cc12	1	5	98	98	x	x	x
CCOc1cc(Br)ccc1S(=O)(=O)N1CCC(C(N)=O)CC1	-3	6	102	93	x	x	x
COc1ccc(NC(=O)c2nc3ccccc3s2)cc1	-69	42	161*	67	232*	96	99
Cc1noc(NS(=O)(=O)c2ccc(N/C=C/C(=O)c3cccnc3)cc2)c1C	-2	14	103	94	x	x	x
COc1ccc2oc(=N)c(C(=O)Nc3ccccc3)cc2c1	-69	-12	162*	111	196*	138*	136*
COc1cccc(-c2cc(C(=O)N3CCCCC3C)no2)c1 (stereo unspecified)	-59	-22	154*	122	181*	134*	123*
C=CCN(c1ccccc1C(=O)O)S(=O)(=O)/C=C/c1ccccc1	0	0	101	100	x	x	x
CCN(CC)CCCN(C(=O)Cn1nnc(-c2ccc(OC)c(OC)c2)n1)C(C(=O)NC(C)(C)C)c1ccc(F)cc1 (stereo unspecified)	5	-1	95	110	x	x	x
Nc1nc(SCn2nnc3ccccc3c2=O)n[nH]1	2	1	99	101	x	x	x
Clc1ccc(-c2cc(CSc3cccc(Cl)c3)on2)cc1	2	29	98	81	x	x	x
COc1ccc(C(=O)NC(=S)Nc2ccccc2F)cc1	-66	2	158*	96	171*	134*	100
Cc1cc(C)cc(Nc2ncc3c(n2)CCCC3=O)c1	-58	31	154*	75	185*	106	107
Cc1ccc(-n2c(C)cc(C(=O)CSc3nnnn3C)c2C)cc1	-67	21	162*	84	201*	130	114*
O=C(Nc1ccc(N2CCCCC2)cc1)c1ccc(F)cc1	-68	39	162*	69	216*	130	102
O=S(=O)(c1ccc(N2CCN(c3ccc(F)cc3)CC2)cc1)N1CCCC1	-3	11	103	92	x	x	x
O=C(CSc1ccc(Cl)cc1)Nc1cccc(-c2nnc(-c3ccco3)o2)c1	-17	8	115	91	x	x	x
Fc1ccccc1OCCSc1nnnn1-c1ccccc1	-53	14	161*	91	219*	124	115*
SMILES	STAT1 inh	STAT3 blocker	STAT1 act	STAT3 activator	STAT1 act conf	NFkB act	STAT3 act STAT1c
CC(c1nnc(SCC(=O)Nc2cccnc2Cl)n1Cc1ccccc1)N(C)C (stereo unspecified)	-3	7	101	99	x	x	x
COc1ccccc1C(=O)COC(=O)c1ccc(N(C)C)cc1	-80	-7	174*	108	175*	134*	132*
O=C(COc1ccccc1[N+](=O)[O-])N/N=C/c1cccs1	-7	11	106	90	x	x	x
COc1ccc(Cn2c(C3CC3)nc3ccc(NC(=O)C4CC4)cc3c2=O)cc1	-119	-5	209*	110	294*	144*	124*
O=C(NCCc1ccccc1)c1ccc(Cl)nc1	-54	8	156*	97	163*	118	121*
Cc1ccc[n+](CC(=O)Nc2cc(C(F)(F)F)ccc2N2CCOCC2)c1	1	1	99	103	x	x	x
